Reference: ChEMBL document CHEMBL1914409, “Cytotoxicity and gene expression profiles of novel synthesized steroid derivatives as chemotherapeutic anti-breast cancer agents” (Bioorg Med Chem, 2011)
The source made the active and inactive calls. The rule behind the calls is not given here.

Columns and labels:
[1] = test system: MCF7; assay: Cytotoxicity against human MCF7 cells assessed as growth inhibition after 48 hrs by SRB assay; type: functional, cell-based; settings: MCF7, 48 h
How it was run: (§1)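 MCF-7 (ATCC) kept in RPMI-1640 with penicillin/streptomycin and FBS, used at 90% confluence and seeded at 5×10^4–10^5 cells/well. Exposed to 5, 12.5, 25 or 50 µg/mL of compound in DMSO for 24, 48 or 72 h, with vehicle-treated controls and 6 wells per concentration. Cells fixed in cold TCA and stained with 0.4% SRB; dye taken up in 10 mM Tris pH 10.5 and read at 564 nm. Result given as % growth inhibition versus control.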

[2] = test system: MCF7; assay: Cytotoxicity against human MCF7 cells assessed as growth inhibition at 25 ug/ml after 48 hrs by SRB assay; type: functional, cell-based; how it was run: as §1
[3] = test system: MCF7; assay: Cytotoxicity against human MCF7 cells assessed as growth inhibition after 72 hrs by SRB assay; type: functional, cell-based; settings: MCF7, 72 h; how it was run: as §1
[4] = test system: MCF7; assay: Cytotoxicity against human MCF7 cells assessed as growth inhibition at 12.5 ug/ml after 24 hrs by SRB assay; type: functional; how it was run: as §1
[5] = test system: MCF7; assay: Reduction in AP-2 gamma mRNA expression in human MCF7 cells by RT-PCR relative to control; type: functional, cell-based
How it was run: (§2)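 RNA taken from MCF-7 cells after 48 h treatment in the cytotoxicity study, then oligo(dT)-primed reverse transcription (25 °C 10 min, 42 °C 1 h). Semi-quantitative PCR run with VEGF 40 cycles (59 °C annealing), CYP19 50 cycles (60 °C), hAP-2γ 20 cycles (65 °C) and β-actin 40 cycles (60 °C). Gel band intensity expressed as a ratio to β-actin; P<0.05.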

[6] = test system: MCF7; assay: Reduction in CYP19 mRNA expression in human MCF7 cells by RT-PCR relative to control; type: functional, cell-based; how it was run: as §2
[7] = test system: MCF7; assay: Reduction in VEGF mRNA expression in human MCF7 cells by RT-PCR relative to control; type: functional, cell-based; how it was run: as §2
[8] = test system: MCF7; assay: Cytotoxicity against human MCF7 cells assessed as growth inhibition at 5 ug/ml after 72 hrs by SRB assay relative to control; type: functional; how it was run: as §1
[9] = test system: MCF7; assay: Cytotoxicity against human MCF7 cells assessed as growth inhibition at 50 ug/ml after 48 hrs by SRB assay; type: functional, cell-based; how it was run: as §1
[10] = test system: MCF7; assay: Cytotoxicity against human MCF7 cells assessed as growth inhibition after 24 hrs by SRB assay; type: functional, cell-based; settings: MCF7, 24 h; how it was run: as §1
[11] = test system: MCF7; assay: Cytotoxicity against human MCF7 cells assessed as growth inhibition at 25 ug/ml after 24 hrs by SRB assay; type: functional; how it was run: as §1
[12] = test system: MCF7; assay: Cytotoxicity against human MCF7 cells assessed as growth inhibition at 50 ug/ml after 24 hrs by SRB assay; type: functional, cell-based; how it was run: as §1
[13] = test system: MCF7; assay: Cytotoxicity against human MCF7 cells assessed as growth inhibition at 5 ug/ml after 48 hrs by SRB assay; type: functional, cell-based; how it was run: as §1
[14] = test system: MCF7; assay: Cytotoxicity against human MCF7 cells assessed as growth inhibition at 12.5 ug/ml after 48 hrs by SRB assay; type: functional, cell-based; how it was run: as §1
[15] = test system: MCF7; assay: Cytotoxicity against human MCF7 cells assessed as growth inhibition at 12.5 ug/ml after 72 hrs by SRB assay; type: functional; settings: MCF7, 72 h, read-out: GI; how it was run: as §1

SMILES | IC50 [1] [µM] | growth inhibition (GI) [2] | IC50 [3] [µM] | growth inhibition (GI) [4] | Activity [5] | Activity [6] | Activity [7] | growth inhibition (GI) [8] | growth inhibition (GI) [9] | IC50 [10] [µM] | growth inhibition (GI) [11] | growth inhibition (GI) [12] | growth inhibition (GI) [13] | growth inhibition (GI) [14] | inhibition of growth at 12.5 µg/mL ([4]; MCF7, 24 h, read-out: GI) [%] | inhibition of growth at 5 µg/mL ([8]; MCF7, 72 h, read-out: GI) [%] | inhibition of growth at 12.5 µg/mL [15] [%] | inhibition of growth at 25 µg/mL ([11]; MCF7, 24 h, read-out: GI) [%]
C[C@]12CC[C@H]3[C@@H](CCC4=C[C@]5(CC[C@@]43C)OC5C(=O)c3ccccc3)[C@@H]1CC[C@@H]2O (stereo partly specified) | 16 | inactive | 12 | Active | Active | Active | Active | Active | Active | 15.1 | Active | Active | – | – | – | – | – | –
CC(=O)O[C@H]1CC[C@@]2(C)[C@@H](CC[C@@H]3[C@@H]2CC[C@]2(C)c4nc(CC#N)sc4C[C@@H]32)C1 | 2.5 | Active | 2.9 | – | Active | Active | Active | – | Active | 2.9 | – | Active | Active | Active | 91 | 93 | 91 | 85
C[C@]12CC[C@H]3[C@@H](CCC4=CC(=O)CC[C@@]43C)[C@@H]1CC[C@@H]2n1c(=S)n(-c2ccccc2)c(=O)c2ccccc21 | 12.5 | Active | 17.5 | Active | Active | Active | Active | Active | Active | 13.1 | Active | Active | – | – | – | – | – | –
COc1cccc2c1C(=O)c1c(O)c3c(c(O)c1C2=O)C[C@@](O)(C(=O)CO)C[C@@H]3O[C@H]1C[C@H](N)[C@H](O)[C@H](C)O1 | – | – | – | – | Active | Active | Active | – | – | – | – | – | – | – | – | – | – | –
C[C@]12CC[C@H](O)C[C@@H]1CC[C@@H]1[C@@H]2CC[C@@]2(C)[C@H]1CC[C@]21OC1C(=O)c1ccccc1 (stereo partly specified) | 7.3 | Active | 17.3 | Active | Active | Active | Active | Active | Active | 17.1 | Active | Active | – | Active | – | – | – | –
CC(=O)O[C@H]1CC[C@@]2(C)[C@@H](CC[C@@H]3[C@@H]2CC[C@]2(C)/C(=N/C4CCNN=C4O)CC[C@@H]32)C1 (stereo partly specified) | 9.9 | Active | 11.5 | – | Active | Active | Active | Active | Active | 18.5 | Active | Active | – | Active | – | – | – | –
C[C@]12CC[C@H]3[C@@H](CCC4=CC(=O)CC[C@@]43C)[C@@H]1CC[C@@H]2n1c(=S)n(-c2ccccc2)c(=O)c2cc(F)ccc21 | 11.5 | Active | 16 | – | Active | Active | Active | Active | Active | 17.7 | Active | Active | – | – | – | – | – | –
CC(=O)O[C@H]1CC[C@@]2(C)[C@@H](CC[C@@H]3[C@@H]2CC[C@]2(C)/C(=N/c4ccc(S(=O)(=O)N(CCO)c5ncccn5)cc4)CC[C@@H]32)C1 | 7.5 | Active | 10 | Active | Active | Active | Active | Active | inactive | 14.7 | Active | Active | – | Active | – | – | – | –
